{"source": "ChEMBL document CHEMBL1949557", "about": "“Discovery of INCB3284, a Potent, Selective, and Orally Bioavailable hCCR2 Antagonist” (ACS Med Chem Lett, 2011)", "key": {"[1]": {"experiment": "Cmax in chimpanzee at 4 mg/kg, po", "type": "ADME, organism-based, Pan troglodytes", "design": "dose 4 mg/kg, route oral", "conditions": "in vivo", "outline": "(§1)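 Pharmacokinetics run in rats, dogs, cynomolgus monkeys and chimpanzees, with two animals per species for the iv arm and two per species for the oral arm. Parameters were derived per species and route: CL, Vss and T1/2 from iv dosing; Cmax, Tmax, AUC, T1/2 and F% from oral dosing. Values are reported as mean ± spread.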"}, "Mus musculus": {"test_system": "Mus musculus", "experiment": "Dose normalized AUC in mouse at 10 mg/kg, po", "type": "ADME, organism-based", "design": "dose 10 mg/kg, route oral", "conditions": "in vivo", "outline": "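Mouse oral PK screen by cassette dosing at 10 mg/kg, three animals per cassette. AUC is dose-normalized.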"}, "[2]": {"experiment": "Clearance in dog at 5 mg/kg, iv", "type": "ADME, organism-based, Canis lupus familiaris", "design": "dose 5 mg/kg, route intravenous", "conditions": "in vivo", "outline": "as §1"}, "Rattus norvegicus": {"test_system": "Rattus norvegicus", "experiment": "AUC in rat at 10 mg/kg, po", "type": "ADME, organism-based, Plasma", "design": "dose 10 mg/kg, route oral", "conditions": "in vivo", "outline": "as §1"}, "[3]": {"experiment": "Half life in human administered as qd", "type": "ADME, organism-based", "conditions": "in vivo"}, "[4]": {"experiment": "Half life in rat at 5 mg/kg, iv", "type": "ADME, organism-based", "design": "dose 5 mg/kg, route intravenous", "conditions": "in vivo", "outline": "as §1"}, "[5]": {"experiment": "Clearance in cynomolgus monkey at 5 mg/kg, iv", "type": "ADME, organism-based, Macaca fascicularis", "design": "dose 5 mg/kg, route intravenous", "conditions": "in vivo", "outline": "as §1"}, "Cytochrome P450 2C19": {"biological_target": "Cytochrome P450 2C19 (Homo sapiens, UniProt P33261)", "sequence (P33261 whole entry)": "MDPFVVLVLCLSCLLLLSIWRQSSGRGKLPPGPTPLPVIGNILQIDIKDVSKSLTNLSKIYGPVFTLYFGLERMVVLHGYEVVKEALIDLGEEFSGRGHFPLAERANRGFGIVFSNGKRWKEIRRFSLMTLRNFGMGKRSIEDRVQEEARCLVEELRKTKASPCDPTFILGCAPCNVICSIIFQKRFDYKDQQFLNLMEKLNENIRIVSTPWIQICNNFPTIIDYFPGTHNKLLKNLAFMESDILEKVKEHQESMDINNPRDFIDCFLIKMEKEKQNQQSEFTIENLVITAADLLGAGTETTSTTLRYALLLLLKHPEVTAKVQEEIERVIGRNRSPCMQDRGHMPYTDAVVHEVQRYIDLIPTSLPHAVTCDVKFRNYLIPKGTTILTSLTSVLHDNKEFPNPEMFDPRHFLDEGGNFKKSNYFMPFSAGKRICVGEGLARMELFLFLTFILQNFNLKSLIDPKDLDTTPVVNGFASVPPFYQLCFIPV", "experiment": "Inhibition of CYP2C19", "type": "ADME"}, "Cytochrome P450 2C9": {"biological_target": "Cytochrome P450 2C9 (Homo sapiens, UniProt P11712)", "sequence (P11712 whole entry)": "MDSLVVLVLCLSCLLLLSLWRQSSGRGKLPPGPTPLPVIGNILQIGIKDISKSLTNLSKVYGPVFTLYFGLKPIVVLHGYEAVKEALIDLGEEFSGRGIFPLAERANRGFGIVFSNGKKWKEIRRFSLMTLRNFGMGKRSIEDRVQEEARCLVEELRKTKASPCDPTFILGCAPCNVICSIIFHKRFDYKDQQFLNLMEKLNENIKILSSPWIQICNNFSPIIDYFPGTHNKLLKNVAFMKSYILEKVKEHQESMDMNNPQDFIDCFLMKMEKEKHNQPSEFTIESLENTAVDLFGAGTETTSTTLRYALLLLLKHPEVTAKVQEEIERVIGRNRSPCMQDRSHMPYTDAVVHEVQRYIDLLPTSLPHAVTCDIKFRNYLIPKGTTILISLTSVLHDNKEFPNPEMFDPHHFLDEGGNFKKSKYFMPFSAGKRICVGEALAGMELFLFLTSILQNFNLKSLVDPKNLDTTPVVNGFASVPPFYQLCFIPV", "experiment": "Inhibition of CYP2C9", "type": "ADME"}, "[6]": {"experiment": "Fraction unbound in human serum at 1 to 10 uM", "type": "ADME, cell-free", "outline": "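Serum protein binding measured in human serum at 1 and 10 μM test concentrations. Read-out is the free (unbound) fraction.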"}, "[7]": {"experiment": "Half life in dog at 30 mg/kg, po", "type": "ADME, organism-based, Canis lupus familiaris", "design": "dose 30 mg/kg, route oral", "conditions": "in vivo", "outline": "as §1"}, "[8]": {"experiment": "AUC in chimpanzee at 4 mg/kg, po", "type": "ADME, organism-based, Pan troglodytes", "design": "dose 4 mg/kg, route oral", "conditions": "plasma", "outline": "as §1"}, "[9]": {"biological_target": "C-C chemokine receptor type 2 (Homo sapiens, UniProt P41597)", "sequence (P41597 whole entry)": "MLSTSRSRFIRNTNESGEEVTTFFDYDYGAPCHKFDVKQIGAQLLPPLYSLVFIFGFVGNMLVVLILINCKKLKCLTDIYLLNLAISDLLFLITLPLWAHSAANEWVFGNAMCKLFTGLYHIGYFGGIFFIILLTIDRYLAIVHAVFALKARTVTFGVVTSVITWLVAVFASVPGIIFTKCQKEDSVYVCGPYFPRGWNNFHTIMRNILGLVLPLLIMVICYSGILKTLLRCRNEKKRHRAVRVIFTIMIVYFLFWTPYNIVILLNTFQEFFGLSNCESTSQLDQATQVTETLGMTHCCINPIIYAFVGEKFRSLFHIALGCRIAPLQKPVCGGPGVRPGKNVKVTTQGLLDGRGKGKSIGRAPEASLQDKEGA", "experiment": "Inhibition of human CCR2-mediated intracellular calcium mobilization by cell based assay", "type": "functional"}, "Cytochrome P450 1A2": {"biological_target": "T1, Cytochrome P450 1A2 (Homo sapiens, UniProt P05177)", "T1 sequence (P05177 whole entry)": "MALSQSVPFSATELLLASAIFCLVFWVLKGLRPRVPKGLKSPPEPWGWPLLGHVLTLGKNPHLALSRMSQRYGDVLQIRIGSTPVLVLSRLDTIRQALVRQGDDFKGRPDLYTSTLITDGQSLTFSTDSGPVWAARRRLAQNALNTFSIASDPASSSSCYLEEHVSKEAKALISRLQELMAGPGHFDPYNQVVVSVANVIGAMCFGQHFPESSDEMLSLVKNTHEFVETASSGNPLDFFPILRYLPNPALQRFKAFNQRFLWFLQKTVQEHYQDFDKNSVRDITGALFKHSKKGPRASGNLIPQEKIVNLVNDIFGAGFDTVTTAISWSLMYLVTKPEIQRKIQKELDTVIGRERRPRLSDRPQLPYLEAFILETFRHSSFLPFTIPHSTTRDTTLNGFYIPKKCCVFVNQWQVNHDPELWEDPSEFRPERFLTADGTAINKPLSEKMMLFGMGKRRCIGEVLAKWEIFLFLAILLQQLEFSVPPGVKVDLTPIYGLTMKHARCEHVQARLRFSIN", "experiment": "Inhibition of CYP1A2", "type": "ADME"}, "[10]": {"experiment": "Cmax in rat at 10 mg/kg, po", "type": "ADME, organism-based", "design": "dose 10 mg/kg, route oral", "conditions": "in vivo", "outline": "as §1"}, "[11]": {"experiment": "Induction of cytochrome P450 up to 10 uM by luminometric luciferase assay", "type": "ADME"}, "[12]": {"biological_target": "C-C chemokine receptor type 5 (Homo sapiens) (UniProt P51681)", "sequence (P51681 whole entry, looked up)": "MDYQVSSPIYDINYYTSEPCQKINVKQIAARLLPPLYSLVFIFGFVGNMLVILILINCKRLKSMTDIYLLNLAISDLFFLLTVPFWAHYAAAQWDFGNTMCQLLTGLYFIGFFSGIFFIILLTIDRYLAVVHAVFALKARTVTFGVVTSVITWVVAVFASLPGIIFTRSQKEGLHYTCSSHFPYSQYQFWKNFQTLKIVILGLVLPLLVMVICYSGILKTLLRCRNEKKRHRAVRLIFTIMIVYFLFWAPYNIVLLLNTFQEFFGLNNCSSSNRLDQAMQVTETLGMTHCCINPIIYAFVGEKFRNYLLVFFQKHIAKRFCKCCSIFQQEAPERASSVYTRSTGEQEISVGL", "experiment": "Inhibition of CCR5 at 1 uM", "outline": "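Cerep selectivity panel of over 50 ion channels, transporters, chemokine receptors and other GPCRs. Single test concentration of 1 μM, scored for significant inhibition.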"}}, "note": "Activity calls are given as the source filed them. The rule behind the calls is not given here.", "data": [{"smiles": "COc1ccc([C@]2(O)CC[C@H](N3CC[C@@H](NC(=O)CNC(=O)c4cccc(C(F)(F)F)c4)C3)CC2)cn1.CS(=O)(=O)O", "values": [{"measurement": "Cmax", "setting": "[1]", "result": 1120, "unit": "nM"}, {"measurement": "AUC/dose", "setting": "Mus musculus", "result": 617, "unit": "nM·h"}, {"measurement": "clearance", "setting": "[2]", "result": 9.5, "unit": "mL/min/kg"}, {"measurement": "AUC", "setting": "Rattus norvegicus", "result": 3.657, "unit": "µM·h"}, {"measurement": "half-life", "setting": "[3]", "result": 15, "unit": "h"}, {"measurement": "half-life", "setting": "[4]", "result": 2.8, "unit": "h"}, {"measurement": "clearance", "setting": "[5]", "result": 13.7, "unit": "mL/min/kg"}, {"measurement": "IC50", "setting": "Cytochrome P450 2C19", "result": "> 25", "unit": "µM"}, {"measurement": "IC50", "setting": "Cytochrome P450 2C9", "result": "> 25", "unit": "µM"}, {"measurement": "fraction unbound at up to 10 µM", "setting": "[6]", "result": 0.58}, {"measurement": "half-life", "setting": "[7]", "result": 3.3, "unit": "h"}, {"measurement": "AUC", "setting": "[8]", "result": 4.94, "unit": "µM·h"}, {"measurement": "IC50", "setting": "[9]", "result": 0.006, "unit": "µM"}, {"measurement": "IC50", "setting": "Cytochrome P450 1A2", "result": "> 25", "unit": "µM"}, {"measurement": "Cmax", "setting": "[10]", "result": 573, "unit": "nM"}, {"measurement": "Activity", "setting": "[11]", "result": "Not Active"}, {"measurement": "inhibition", "setting": "[12]", "result": "inactive"}]}]}
